For experiment [1], the target named is T1, Glutamate NMDA receptor (Rattus norvegicus) (UniProt P35439+Q00959+Q00960+Q00961+Q62645+Q8VHN2+Q9R1M7). As to the kind of experiment: Binding affinity was measured against N-methyl-D-aspartate (NMDA) receptor in rat using [3H]CGS-19,755 as radioligand at 10 uM.
Experiment [2] deals with T2, Muscarinic acetylcholine receptor M2 (Rattus norvegicus, UniProt P10980).
T2 sequence (P10980 whole entry): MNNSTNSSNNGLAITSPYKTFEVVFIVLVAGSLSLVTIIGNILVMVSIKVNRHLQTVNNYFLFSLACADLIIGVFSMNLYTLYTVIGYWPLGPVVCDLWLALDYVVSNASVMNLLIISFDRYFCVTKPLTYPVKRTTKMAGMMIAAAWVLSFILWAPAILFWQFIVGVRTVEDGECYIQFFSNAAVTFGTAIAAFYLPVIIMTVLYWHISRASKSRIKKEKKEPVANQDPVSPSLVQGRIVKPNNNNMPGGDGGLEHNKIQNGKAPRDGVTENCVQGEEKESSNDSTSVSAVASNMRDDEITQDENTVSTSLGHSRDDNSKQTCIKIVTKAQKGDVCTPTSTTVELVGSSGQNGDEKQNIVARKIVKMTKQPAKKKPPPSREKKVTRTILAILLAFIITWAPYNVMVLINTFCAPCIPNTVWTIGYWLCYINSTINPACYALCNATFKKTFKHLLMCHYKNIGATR
In words: Binding affinity was measured against muscarinic (M2) receptor at 10 uM in rat using [3H]QN as radioligand.

The nature of experiment [3]: Binding affinity for sigma-1 site over dopamine receptor D1 in rat using [3H]SCH-23390 as radioligand.
In experiment [4] the target is T3, D(1A) dopamine receptor (Rattus norvegicus, UniProt P18901). As to the kind of experiment: The nitro derivative RLH-033 shows significant selectivity for the [3H]-(=)-PENT site over […] in rat using [3H]SCH-23390 as radioligand.
T3 sequence (P18901 whole entry): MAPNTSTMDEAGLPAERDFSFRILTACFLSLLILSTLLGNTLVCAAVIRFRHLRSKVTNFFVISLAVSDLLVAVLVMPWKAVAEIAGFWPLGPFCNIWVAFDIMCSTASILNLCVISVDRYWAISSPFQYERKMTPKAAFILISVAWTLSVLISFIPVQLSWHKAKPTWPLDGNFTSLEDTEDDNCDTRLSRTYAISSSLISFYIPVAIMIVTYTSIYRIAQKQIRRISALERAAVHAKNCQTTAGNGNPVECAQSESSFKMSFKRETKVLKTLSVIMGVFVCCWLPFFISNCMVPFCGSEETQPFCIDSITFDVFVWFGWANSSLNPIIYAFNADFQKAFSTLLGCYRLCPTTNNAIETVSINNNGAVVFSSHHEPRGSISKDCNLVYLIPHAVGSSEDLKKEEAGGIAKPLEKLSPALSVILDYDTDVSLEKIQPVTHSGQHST
A short description of experiment [5]: Binding affinity for sigma-1 site over dopamine (D2) receptor in rat using [3H]spiperone as radioligand.
The target of experiment [6] is T1, Glutamate NMDA receptor (Rattus norvegicus). In words: Binding affinity was measured as selectivity for sigma-1 site over N-methyl-D-aspartate (NMDA) receptor in rat using [3H]CGS-19,755 as radioligand at 10 uM.
In experiment [7] the target is T4, Muscarinic acetylcholine receptor M1 (Rattus norvegicus, UniProt P08482).
T4 sequence (P08482 whole entry): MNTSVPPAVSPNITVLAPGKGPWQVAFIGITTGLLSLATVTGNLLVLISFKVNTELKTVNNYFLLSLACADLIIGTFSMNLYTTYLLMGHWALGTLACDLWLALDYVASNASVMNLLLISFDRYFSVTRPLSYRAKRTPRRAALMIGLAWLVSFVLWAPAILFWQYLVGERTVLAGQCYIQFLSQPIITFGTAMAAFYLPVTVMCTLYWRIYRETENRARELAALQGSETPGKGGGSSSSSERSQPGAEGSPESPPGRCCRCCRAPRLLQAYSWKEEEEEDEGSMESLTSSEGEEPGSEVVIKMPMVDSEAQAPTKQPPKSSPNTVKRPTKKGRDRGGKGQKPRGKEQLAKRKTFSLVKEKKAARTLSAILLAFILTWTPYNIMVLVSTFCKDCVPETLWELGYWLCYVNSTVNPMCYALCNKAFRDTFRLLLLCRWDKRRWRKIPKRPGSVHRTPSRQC
In words: Binding affinity was measured as selectivity for sigma-1 site over muscarinic (M1) receptor in rat using [3H]pirenzepine as radioligand.

The target of experiment [8] is T4, Muscarinic acetylcholine receptor M1. In words: The nitro derivative RLH-033 shows significant selectivity for the [3H]-(=)-PENT site over muscarinic 1 in rat using [3H]pirenzepine as radioligand.
In experiment [9] the target is T2, Muscarinic acetylcholine receptor M2. In words: (§1) Binding affinity was measured as selectivity for sigma 1 site over muscarinic (M2) receptor at 10 uM in rat using [3H]QN as radioligand. Put shortly:
(§2)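 Muscarinic binding, M1 in rat cortex with [3H]pirenzepine 0.5 nM and M2 in rat heart with [3H]QNB 0.05 nM.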

Experiment [10] has the same target. In words: The nitro derivative RLH-033 shows significant selectivity for the [3H]-(=)-PENT site over muscarinic 2 in rat using [3H]QN as radioligand.
Experiment [11] addresses Opioid receptor (Rattus norvegicus) (UniProt P33533+P34975+P33535). As to the kind of experiment: Binding affinity was measured as selectivity for sigma-1 site over opioid receptor in rat using [3H]naloxone as radioligand at 10 uM.
The target in experiment [12] is T1, Glutamate NMDA receptor (Rattus norvegicus). In words: Binding affinity was measured as selectivity for sigma-1 site over phencyclidine (PCP) receptor in rat using [3H]TCP as radioligand at 10 uM.
In experiment [13] the target is Sigma 2 receptor. In words: The compound was evaluated for affinity at sigma-2 site by inhibition of [3H]1,3-di(2-tolyl)guanidine (DTG) binding in guinea pig brain. More on the design: species or system Cavia porcellus. The procedure, abridged:
(§3)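 Final [3H]DTG 4 nM with varied test concentrations. Incubation 25 °C for 90 min. PEI-soaked GF/B filtration, scintillation counting. Ki from EBDA/LIGAND, at least three determinations in triplicate.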

Experiment [14] addresses T5, D(2) dopamine receptor (Rattus norvegicus, UniProt P61169). In words: The nitro derivative RLH-033 shows significant selectivity for the [3H]-(=)-PENT site over dopamine 2 in rat using [3H]SCH-23390 as radioligand.
Experiment [15] concerns the target T6, Muscarinic acetylcholine receptor M2 (Rattus norvegicus) (UniProt P10980).
T6 sequence (whole entry): T2 sequence (P10980 whole entry)
The description is as §1. The procedure, abridged: as §2

The target of experiment [16] is T5, D(2) dopamine receptor. As to the kind of experiment: Iodo derivative shows a potent sigma binding ligand, had some affinity for D2 site in rat.
Experiment [17] has as its target T3, D(1A) dopamine receptor. In words: Binding affinity was measured against dopamine receptor D1 in rat using [3H]SCH-23390 as radioligand.
In experiment [18] the target is T5, D(2) dopamine receptor. As to the kind of experiment: Binding affinity was measured against dopamine (D2) receptor in rat using [3H]spiperone as radioligand.
For experiment [19], the target named is T4, Muscarinic acetylcholine receptor M1. In words: Binding affinity was measured against muscarinic (M1) receptor in rat using [3H]pirenzepine as radioligand.
Experiment [20] deals with T7, Opioid receptor (Rattus norvegicus, UniProt P33533+P34975+P33535). As to the kind of experiment: Binding affinity was measured against opioid receptor in rat using [3H]naloxone as radioligand.
The target of experiment [21] is Glutamate NMDA receptor. In words: Binding affinity was measured against phencyclidine (PCP) receptor in rat using [3H]TCP as radioligand.
Experiment [22] concerns the target T4, Muscarinic acetylcholine receptor M1. As to the kind of experiment: Binding affinity was measured as selectivity for sigma-1 site over muscarinic (M1) receptor in rat.
For experiment [23], the target named is T7, Opioid receptor. As to the kind of experiment: Binding affinity was measured as selectivity for sigma-1 site over opioid receptor in rat using [3H]naloxone as radioligand.
Experiment [24] concerns the target Glutamate NMDA receptor. In words: Binding affinity was measured as selectivity for sigma-1 site over phencyclidine (PCP) receptor in rat using [3H]TCP as radioligand.
Experiment [25] has as its target T1, Glutamate NMDA receptor (Rattus norvegicus). As to the kind of experiment: Binding affinity was measured against phencyclidine (PCP) receptor in rat using [3H]-TCP as radioligand at 10 uM.
Experiment [26] addresses Sigma 2 receptor. In words: Affinity at sigma-2 site by inhibition of [3H]1,3-di(2-tolyl)guanidine (DTG) binding in guinea pig brain. The arrangement: species or system Cavia porcellus. Put shortly: as §3

T5 sequence (P61169 whole entry): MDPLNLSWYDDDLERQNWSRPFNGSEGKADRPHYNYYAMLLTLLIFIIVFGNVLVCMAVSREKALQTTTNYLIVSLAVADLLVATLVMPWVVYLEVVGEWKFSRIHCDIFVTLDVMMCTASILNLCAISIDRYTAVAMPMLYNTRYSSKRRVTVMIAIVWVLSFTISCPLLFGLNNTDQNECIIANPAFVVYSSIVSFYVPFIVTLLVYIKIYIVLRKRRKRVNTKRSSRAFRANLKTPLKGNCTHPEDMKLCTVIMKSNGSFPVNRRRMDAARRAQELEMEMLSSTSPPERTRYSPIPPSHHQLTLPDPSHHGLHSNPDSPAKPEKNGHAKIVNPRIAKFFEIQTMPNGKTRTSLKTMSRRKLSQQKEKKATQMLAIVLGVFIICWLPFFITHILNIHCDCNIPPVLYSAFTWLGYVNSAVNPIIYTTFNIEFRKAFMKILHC
Chain of Opioid receptor (Rattus norvegicus) (P33533 whole entry, looked up): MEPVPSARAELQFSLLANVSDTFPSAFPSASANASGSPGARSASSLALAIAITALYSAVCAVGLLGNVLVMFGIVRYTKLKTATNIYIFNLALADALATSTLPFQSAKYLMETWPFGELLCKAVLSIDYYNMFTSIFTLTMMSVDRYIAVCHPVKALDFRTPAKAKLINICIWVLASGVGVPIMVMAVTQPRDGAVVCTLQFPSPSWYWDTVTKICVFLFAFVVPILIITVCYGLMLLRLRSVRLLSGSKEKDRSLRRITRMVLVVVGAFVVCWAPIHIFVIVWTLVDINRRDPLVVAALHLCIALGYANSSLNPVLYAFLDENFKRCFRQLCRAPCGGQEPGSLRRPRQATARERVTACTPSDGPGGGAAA
Chain of Opioid receptor (Rattus norvegicus) (P33535 whole entry, looked up): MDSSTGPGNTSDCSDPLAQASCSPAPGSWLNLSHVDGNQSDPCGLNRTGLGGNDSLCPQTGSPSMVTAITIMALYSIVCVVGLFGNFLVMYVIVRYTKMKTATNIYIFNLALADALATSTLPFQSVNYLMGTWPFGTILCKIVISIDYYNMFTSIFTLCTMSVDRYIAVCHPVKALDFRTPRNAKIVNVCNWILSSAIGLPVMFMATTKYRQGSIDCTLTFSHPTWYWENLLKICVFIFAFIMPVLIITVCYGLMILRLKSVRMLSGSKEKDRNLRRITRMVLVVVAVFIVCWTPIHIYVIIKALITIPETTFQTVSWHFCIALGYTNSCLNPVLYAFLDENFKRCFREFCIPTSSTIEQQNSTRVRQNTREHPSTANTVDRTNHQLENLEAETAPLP
Chain of Opioid receptor (Rattus norvegicus) (P34975 whole entry, looked up): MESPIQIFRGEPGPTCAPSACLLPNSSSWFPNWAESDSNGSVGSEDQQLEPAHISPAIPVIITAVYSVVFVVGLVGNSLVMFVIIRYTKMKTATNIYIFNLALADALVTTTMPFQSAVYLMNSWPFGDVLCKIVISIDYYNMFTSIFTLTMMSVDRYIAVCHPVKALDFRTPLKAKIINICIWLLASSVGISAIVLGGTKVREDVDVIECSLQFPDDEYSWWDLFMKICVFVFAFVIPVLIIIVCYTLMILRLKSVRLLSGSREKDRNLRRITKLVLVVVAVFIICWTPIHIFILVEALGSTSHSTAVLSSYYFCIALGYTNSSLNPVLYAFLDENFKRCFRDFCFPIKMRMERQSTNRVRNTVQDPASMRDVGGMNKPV

`COc1ccc2c(c1)[C@]13CCCC[C@@H]1[C@H](C2)N(C)CC3` [DEXTROMETHORPHAN] displayed an inhibition in experiment [1] of 2%. Further, the Ki in [2] is > 10000 nM.

Regarding `O=C(OCCN1CCC(c2ccccc2)CC1)C1(c2ccc([N+](=O)[O-])cc2)CCCC1`, the inhibition constant Ki was 2900 nM in experiment [3]; > 58000 nM in experiment [4]; 350 nM in experiment [5]; 880 nM in experiment [7]; > 17600 nM in [8]; 1710 nM in [9]. The inhibition constant (Ki) in experiment [10] is > 34200 nM; in experiment [13], 3.93 nM; in experiment [14], > 7000 nM. In addition, the values for the inhibition in [6], in [11] and in [12] were 12%, 42% and 7%, respectively.

For the molecule `O=C(OCCCN1CCC(c2ccccc2)CC1)C1(c2ccc(Cl)cc2)CCCC1`, in [13], the inhibition constant (Ki) was determined as 4.41 nM.

On to `O=C(OCCN1CCN(c2ccccc2)CC1)C1(c2ccc(I)cc2)CCCC1`, for which the Ki in experiment [3] is 650 nM; in experiment [5], 215 nM; in experiment [13], 293 nM. The inhibition in [11] stood at 25%; in experiment [12] it was 7%.

Turning to `O=C(OCCCN1CCC(c2ccccc2)CC1)C1(c2ccc([N+](=O)[O-])cc2)CCCC1`, affinity in experiment [13] was put at a Ki of 0.88 nM.

In turn, `O=C(OCCN1CCN(c2ccccc2)CC1)C1(c2ccc(Cl)cc2)CCCC1` came in with a Ki in [13] of 763 nM.

`O=C(OCCN1CCC(c2ccccc2)CC1)C1(c2ccccc2)CCCC1`: the Ki is 4900 nM in experiment [3], 1100 nM in experiment [5], 170 nM in experiment [7] and 52.3 nM in experiment [13]. The inhibition in experiment [6] worked out at 15%; in [15], 20%; in experiment [11] it was 63%; in experiment [12], 8%.

Regarding `O=C(OCCN1CCC(c2ccccc2)CC1)C1(c2ccc(I)cc2)CCCC1`, the Ki in [3] was > 1000 nM; in experiment [16] it was 55 nM; in experiment [13], 52 nM. The results for the inhibition in experiment [11] and in experiment [12] were 25% and 8%, respectively.

`CC(C)=CCN1CC[C@]2(C)c3cc(O)ccc3C[C@H]1[C@H]2C` (single isomer, unassigned) [(+)-PENTAZOCINE]: the inhibition constant Ki in experiment [17] is > 5000 nM; in experiment [18] it was > 5000 nM; in experiment [19], 225 nM; in [2], 525 nM; in experiment [20], 651 nM; in experiment [21] it was 4190 nM.

As to `O=C(OCCN1CCN(c2ccccc2)CC1)C1(c2ccc([N+](=O)[O-])cc2)CCCC1`, the Ki worked out at 1000 nM in [3], 500 nM in experiment [5] and 30.3 nM in [13]. The inhibition in experiment [6] turned out to be 19%; in [11], 25%; in [12], 10%.

On to `O=C(OCCCCCN1CCC(c2ccccc2)CC1)C1(c2ccccc2)CCCC1`, for which, in [13], affinity was put at a Ki of 1.05 nM.

As to `O=C(OCCCCN1CCC(c2ccccc2)CC1)C1(c2ccccc2)CCCC1`, the Ki stood at 3100 nM in [3], 470 nM in experiment [5] and 0.69 nM in experiment [13].

As to `COc1ccc(C2(C(=O)OCCN3CCC(c4ccccc4)CC3)CCCC2)cc1`, the affinity in [13] corresponds to a Ki of 31.8 nM.

`O=C(OCCN1CCC(c2ccccc2)CC1)C1(c2ccc(Cl)cc2)CCCC1`: in experiment [13], the Ki was 23.9 nM.

As to `O=C(OCCCN1CCC(c2ccccc2)CC1)C1(c2ccc(I)cc2)CCCC1`, the affinity in experiment [13] corresponds to a Ki of 6.49 nM.

As to `COc1ccc(C2(C(=O)OCCCN3CCC(c4ccccc4)CC3)CCCC2)cc1`, the Ki in experiment [3] is 6000 nM; in [5], 1000 nM; in experiment [13], 1.71 nM.

With `O=C(OCCCN1CCC(c2ccccc2)CC1)C1(c2ccccc2)CCCC1`, the Ki was found to be 10000 nM in [3]; 1200 nM in experiment [5]; 170 nM in experiment [22]; 670 nM in experiment [9]; 1.17 nM in [13].

Turning to `O=C(CCCN1CCC(O)(c2ccc(Cl)cc2)CC1)c1ccc(F)cc1`, the inhibition in experiment [1] came to 25%.

As to `Cc1ccccc1NC(=N)Nc1ccccc1C`, the Ki in experiment [3] was > 5000 nM; in experiment [5], > 5000 nM; in experiment [22] it was 744 nM; in experiment [9] it was 2960 nM; in experiment [23], 3950 nM; in experiment [24], 6690 nM. This molecule displayed an inhibition in experiment [6] of 0%.

Turning to `N#Cc1ccc(C2(C(=O)OCCN3CCC(c4ccccc4)CC3)CCCC2)cc1`, the Ki in [3] is > 1000 nM; in experiment [5] it was 195 nM; in [13] it was 26.8 nM.

As to `O=C(OCCN1CCN(c2ccccc2)CC1)C1(c2ccccc2)CCCC1`, the figures for the Ki in [5], in [22] and in experiment [13] were > 500 nM, 1470 nM and 696 nM, respectively. The inhibition in experiment [6] stood at 7%; in experiment [15], 98%; in experiment [11], 43%; in experiment [12], 1%.

For `CCN(CC)CCOC(=O)C1(c2ccccc2)CCCC1`, the Ki in experiment [17] is > 1000 nM; in experiment [18], > 500 nM; in experiment [26], 658 nM. For the same molecule, the inhibition in experiment [1] stood at 19%; in experiment [25], 11%.

In experiment [13], `O=C(OCCCCCCN1CCC(c2ccccc2)CC1)C1(c2ccccc2)CCCC1` displayed a Ki of 1.88 nM.

The values are drawn from ChEMBL document CHEMBL1127555, “Novel (4-phenylpiperidinyl)- and (4-phenylpiperazinyl)alkyl-spaced esters of 1-phenylcyclopentanecarboxylic acids as potent sigma-selective compounds” (J Med Chem, 1994).
